pKi: −log10 of the molar value.
Each compound was assayed against T1, Adenosine receptor A1 (Rattus norvegicus, UniProt P25099) (assay: Inhibition of binding of 1 nM N6-[3H]cyclohexyladenosine to adenosine A1 receptor on rat cerebral cortical membranes.).
T1 sequence (P25099 whole entry): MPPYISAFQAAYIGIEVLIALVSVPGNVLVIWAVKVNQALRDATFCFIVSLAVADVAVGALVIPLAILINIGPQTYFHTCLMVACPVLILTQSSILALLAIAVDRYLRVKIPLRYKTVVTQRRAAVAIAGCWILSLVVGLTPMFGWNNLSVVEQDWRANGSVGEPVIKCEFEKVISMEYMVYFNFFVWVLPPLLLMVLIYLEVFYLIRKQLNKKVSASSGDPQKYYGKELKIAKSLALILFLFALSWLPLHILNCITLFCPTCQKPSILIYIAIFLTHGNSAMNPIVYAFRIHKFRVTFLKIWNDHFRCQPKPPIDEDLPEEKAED
Format: cell membranes, Membrane
In short: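 Displacement of 1 nM N6-[3H]cyclohexyladenosine by a range of analogue concentrations, run in triplicate in at least two separate experiments. IC50 estimated graphically for each experiment. Values are mean ± SEM of two to four experiments.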

Compound	pKi
CCOC(=O)CNC(=O)Cc1ccc(Nc2ncnc3c2ncn3C2O[C@H](CO)[C@@H](O)[C@H]2O)cc1 (some centres not stated)	7.82
COC(=O)C(Cc1ccc(NC(=O)Cc2ccc(Nc3ncnc4c3ncn4C3O[C@H](CO)[C@@H](O)[C@H]3O)cc2)cc1)NC(=O)C(F)(F)F (some centres not stated)	7.74
O=C(O)Cc1ccc(Nc2ncnc3c2ncn3C2O[C@H](CO)[C@@H](O)[C@H]2O)cc1 (some centres not stated)	6.68
Cc1ccccc1NC(=O)Cc1ccc(Nc2ncnc3c2ncn3C2O[C@H](CO)[C@@H](O)[C@H]2O)cc1 (some centres not stated)	8.17
O=C(CCCCC1SCC2NC(=O)NC21)NCCNC(=O)Cc1ccc(NC(=O)Cc2ccc(Nc3ncnc4c3ncn4C3O[C@H](CO)[C@@H](O)[C@H]3O)cc2)cc1 (some centres not stated)	7.94
CC(=O)NCCNC(=O)Cc1ccc(NC(=O)Cc2ccc(Nc3ncnc4c3ncn4C3O[C@H](CO)[C@@H](O)[C@H]3O)cc2)cc1 (some centres not stated)	8.03
CNC(=O)CNC(=O)C(Cc1ccc(NC(=O)Cc2ccc(Nc3ncnc4c3ncn4C3O[C@H](CO)[C@@H](O)[C@H]3O)cc2)cc1)NC(=O)OC(C)(C)C (some centres not stated)	7.89

More lines, in order of rising pKi, values ahead:

pKi	Compound
8.17	CNC(=O)Cc1ccc(NC(=O)Cc2ccc(Nc3ncnc4c3ncn4C3O[C@H](CO)[C@@H](O)[C@H]3O)cc2)cc1 (some centres not stated)
8.35	O=C(CCc1ccc(O)cc1)NCCNC(=O)Cc1ccc(NC(=O)Cc2ccc(Nc3ncnc4c3ncn4C3O[C@H](CO)[C@@H](O)[C@H]3O)cc2)cc1 (some centres not stated)
8.35	NNC(=O)Cc1ccc(NC(=O)Cc2ccc(Nc3ncnc4c3ncn4C3O[C@H](CO)[C@@H](O)[C@H]3O)cc2)cc1 (some centres not stated)
8.48	O=C(Cc1ccc(Nc2ncnc3c2ncn3C2O[C@H](CO)[C@@H](O)[C@H]2O)cc1)Nc1ccc(C(F)(F)F)cc1 (some centres not stated)
8.49	OC[C@H]1O[C@@H](n2cnc3c(Nc4ccccc4)ncnc32)[C@H](O)[C@@H]1O [N6-PHENYLADENOSINE]
8.60	COC(=O)Cc1ccc(NC(=O)Cc2ccc(Nc3ncnc4c3ncn4C3O[C@H](CO)[C@@H](O)[C@H]3O)cc2)cc1 (some centres not stated)
8.60	Cc1ccc(Nc2ncnc3c2ncn3C2O[C@H](CO)[C@@H](O)[C@H]2O)cc1 (some centres not stated)
8.64	COc1ccc(Nc2ncnc3c2ncn3[C@@H]2O[C@H](CO)[C@@H](O)[C@H]2O)cc1
8.70	Cc1cccc(NC(=O)Cc2ccc(Nc3ncnc4c3ncn4C3O[C@H](CO)[C@@H](O)[C@H]3O)cc2)c1 (some centres not stated)
8.77	Cc1ccc(NC(=O)Cc2ccc(Nc3ncnc4c3ncn4C3O[C@H](CO)[C@@H](O)[C@H]3O)cc2)cc1 (some centres not stated)
